# “Also recorded” adds a separate entry of the source. Where two headings read alike, the source gives them in different places.
# Columns and labels:
# [1] = Comparison of pharmacokinetics, Japanese versus non-Japanese subjects; format: in vivo, human; settings: Day 10
# How it was run: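 Day-10 Japanese multiple-dose pharmacokinetic parameters were compared with a prior Phase I non-Japanese study (MAD part). Parameters were log-transformed to give geometric mean ratios with 90% confidence intervals. Cmax and AUCτ were also normalised to 70 kg body weight. Six subjects per cohort.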
# [2] = SMAD study, fasting and fed healthy volunteers; cited from earlier work
# [3] = Clinical safety and tolerability in healthy Japanese subjects; format: in vivo, human
# How it was run: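 Randomised, placebo-controlled: four cohorts of 8 (6 active, 2 placebo) received an oral amorphous suspension once on Day 1, then once daily on Days 3–10, fasted. Assessments were adverse events, vital signs, ECG, telemetry and routine clinical laboratory tests. They were taken before and at scheduled times after dosing and at follow-up 7–10 days after the final dose.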
# [4] = tested on: LTE4 in urine; assay: Creatine-normalized urine LTE4 quantification; format: in vivo, human
# How it was run: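 Urinary LTE₄ was normalised to creatinine. On Days 1 and 10, samples were a pre-dose spot, pooled 0–3, 3–6, 6–9 and 9–12 h collections, and spots at 24 and 36 h. Only pre-dose spots were taken on Days 3–9. Inhibition was related to plasma exposure after oral doses of 60–600 mg.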
# [5] = Pharmacokinetics in healthy non-Japanese subjects; format: in vivo, human; settings: for AUCτ, non-Japanese geometric mean, body weight normalized to 70 kg: Day 10
# [6] = format: in vivo, human; settings: for Tmax: median (range)
# How it was run: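 Oral suspension given fasted (10 h overnight), 6 subjects per dose. Blood (2 mL, K₂-EDTA) was taken pre-dose and 0.5–48 h after the first and Day-10 doses. Day-10 urine was collected pre-dose and over 0–3, 3–6, 6–12 and 12–24 h. Analysis used validated methods and non-compartmental methods with actual sampling times. AUC was by log-linear trapezoidal rule.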
# [7] = cited from earlier work
# [8] = Japanese, 60 mg OD, Day 1, geometric mean (CV%)
# [9] = Japanese, 60 mg OD, Day 10, geometric mean (CV%)
# [10] = Japanese, 180 mg OD, Day 1, geometric mean (CV%)
# [11] = Japanese, 180 mg OD, Day 10, geometric mean (CV%)
# [12] = Japanese, 360 mg OD, Day 1, geometric mean (CV%)
# [13] = Japanese, 360 mg OD, Day 10, geometric mean (CV%)
# [14] = Japanese, 600 mg OD, Day 1, geometric mean (CV%)
# [15] = Japanese, 600 mg OD, Day 10, geometric mean (CV%)
smiles,measurement,setting,value
Cc1cc(-c2ccc(C(=O)[C@@H]3CCCC[C@H]3C(=O)Nc3cnn4c3C(=O)NCC4)cc2)n[nH]1 [AZD5718],"AUCτ GMR Japanese versus non-Japanese, % (90% CI)",[1]; 60 mg,82 (63–108) %
same,"AUCτ GMR Japanese versus non-Japanese, % (90% CI), body weight normalized to 70 kg",[1]; 60 mg,72 (55–95) %
same,"Cmax GMR Japanese versus non-Japanese, % (90% CI)",[1]; 60 mg,72 (54–97) %
same,"Cmax GMR Japanese versus non-Japanese, % (90% CI), body weight normalized to 70 kg",[1]; 60 mg,63 (48–84) %
same,"AUCτ GMR Japanese versus non-Japanese, % (90% CI)",[1]; 180 mg,131 (88–196) %
same,"AUCτ GMR Japanese versus non-Japanese, % (90% CI), body weight normalized to 70 kg",[1]; 180 mg,101 (71–144) %
same,"Cmax GMR Japanese versus non-Japanese, % (90% CI)",[1]; 180 mg,126 (82–195) %
same,"Cmax GMR Japanese versus non-Japanese, % (90% CI), body weight normalized to 70 kg",[1]; 180 mg,97 (65–145) %
same,"AUCτ GMR Japanese versus non-Japanese, % (90% CI)",[1]; 360 mg,124 (83–186) %
same,"AUCτ GMR Japanese versus non-Japanese, % (90% CI), body weight normalized to 70 kg",[1]; 360 mg,102 (70–149) %
same,"Cmax GMR Japanese versus non-Japanese, % (90% CI)",[1]; 360 mg,108 (72–162) %
same,"Cmax GMR Japanese versus non-Japanese, % (90% CI), body weight normalized to 70 kg",[1]; 360 mg,89 (60–131) %
same,"AUCτ GMR Japanese versus non-Japanese, % (90% CI)",[1]; 600 mg,118 (73–190) %
same,"AUCτ GMR Japanese versus non-Japanese, % (90% CI), body weight normalized to 70 kg",[1]; 600 mg,104 (69–156) %
same,"Cmax GMR Japanese versus non-Japanese, % (90% CI)",[1]; 600 mg,108 (66–178) %
same,"Cmax GMR Japanese versus non-Japanese, % (90% CI), body weight normalized to 70 kg",[1]; 600 mg,95 (64–142) %
same,tolerability,[2],well tolerated
same,serious adverse events,"[3]; Japanese, 60, 180, 360, 600 mg",No serious AEs
same,"vital signs, ECG, telemetry, laboratory results","[3]; Japanese, all doses",no clinically significant trends
same,tolerability,"[3]; Japanese, single and multiple oral doses 60, 180, 360, 600 mg","No clinically relevant safety and tolerability findings; also recorded: safe, well tolerated"
same,time at which level of full LTE4 inhibition achieved,"[4]; Japanese, after the first dose, all doses",8 h
same,sustained reduction in LTE4 in urine,"[4]; Japanese, all doses",above 80%
same,inhibition of LTE4 in urine after the first dose,"[4]; Japanese, all doses (60–600 mg)",> 80%
same,time of maximum reduction in LTE4 in urine post-dose,"[4]; after first dose, both Japanese and non-Japanese subjects",≤ 12 h
same,urinary LTE4 inhibition versus AZD5718 exposure,"[4]; single and multiple doses, at plasma concentrations in the lower nM range",> 80%
same,"AUCτ, non-Japanese geometric mean, body weight normalized to 70 kg",[5]; 60 mg,1464.7 nmol·h/L
same,"AUCτ, non-Japanese geometric mean, body weight normalized to 70 kg",[5]; 180 mg,5837.1 nmol·h/L
same,"AUCτ, non-Japanese geometric mean, body weight normalized to 70 kg",[5]; 360 mg,"14,647.6 nmol∙h/L"
same,"AUCτ, non-Japanese geometric mean, body weight normalized to 70 kg",[5]; 600 mg,"24,956.5 nmol∙h/L"
same,Cmax,"[5]; read-out: Cmax, non-Japanese geometric mean, body weight normalized to 70 kg, 60 mg, Day 10",232 nM
same,Cmax,"[5]; read-out: Cmax, non-Japanese geometric mean, body weight normalized to 70 kg, 180 mg, Day 10",1420 nM
same,Cmax,"[5]; read-out: Cmax, non-Japanese geometric mean, body weight normalized to 70 kg, 360 mg, Day 10",3680 nM
same,Cmax,"[5]; read-out: Cmax, non-Japanese geometric mean, body weight normalized to 70 kg, 600 mg, Day 10",6130 nM
same,"AUCτ, Japanese geometric mean, body weight normalized to 70 kg","[6]; 60 mg, Day 10",1056.0 nmol·h/L
same,"AUCτ, Japanese geometric mean, body weight normalized to 70 kg","[6]; 180 mg, Day 10",5896.7 nmol·h/L
same,"AUCτ, Japanese geometric mean, body weight normalized to 70 kg","[6]; 360 mg, Day 10","14,981.4 nmol∙h/L"
same,"AUCτ, Japanese geometric mean, body weight normalized to 70 kg","[6]; 600 mg, Day 10","25,893.0 nmol∙h/L"
same,Cmax,"[6]; Japanese, 60 mg OD oral suspension, Day 1, geometric mean (CV%), n = 6",140 nM
same,AUCτ,[6]; [8],862.9 (35.8) nmol∙h/L
same,CL/F,[6]; [8],142.1 (33.5) L/h
same,t½,[6]; [8],10.1 (44.0) h
same,Tmax,"[6]; Japanese, 60 mg OD, Day 1","1.0 (1.0, 3.0) h"
same,AUCτ,[6]; [9],1140.5 (25.5) nmol∙h/L
same,CL/F,[6]; [9],117.8 (25.5) L/h
same,CLR,[6]; [9],0.8 (22.5) L/h
same,Cmax,[6]; [9],159 nM
same,t½,[6]; [9],12.8 (47.0) h
same,Tmax,"[6]; Japanese, 60 mg OD, Day 10","2.0 (1.0, 3.0) h"
same,AUCτ,[6]; [10],4739.4 (33.3) nmol∙h/L
same,CL/F,[6]; [10],82.2 (35.8) L/h
same,Cmax,[6]; [10],1280 nM
same,t½,[6]; [10],8.5 (47.9) h
same,Tmax,"[6]; Japanese, 180 mg OD, Day 1","1.0 (0.5, 2.0) h"
same,AUCτ,[6]; [11],6724.5 (32.0) nmol∙h/L
same,CL/F,[6]; [11],60.0 (32.0) L/h
same,CLR,[6]; [11],0.8 (38.4) L/h
same,Cmax,[6]; [11],1570 nM
same,t½,[6]; [11],8.6 (23.6) h
same,Tmax,"[6]; Japanese, 180 mg OD, Day 10","1.5 (1.0, 2.0) h"
same,AUCτ,[6]; [12],8971.1 (47.6) nmol∙h/L
same,CL/F,[6]; [12],84.3 (51.7) L/h
same,Cmax,[6]; [12],2200 nM
same,t½,[6]; [12],15.0 (100.5) h
same,Tmax,"[6]; Japanese, 360 mg OD, Day 1","1.0 (1.0, 2.1) h"
same,AUCτ,[6]; [13],"15,847.3 (47.8) nmol∙h/L"
same,CL/F,[6]; [13],50.9 (47.8) L/h
same,CLR,[6]; [13],0.9 (21.0) L/h
same,Cmax,[6]; [13],3460 nM
same,t½,[6]; [13],10.5 (29.1) h
same,Tmax,"[6]; Japanese, 360 mg OD, Day 10","2.0 (1.0, 3.0) h"
same,AUCτ,[6]; [14],"17,592.6 (39.9) nmol∙h/L"
same,CL/F,[6]; [14],74.1 (40.0) L/h
same,Cmax,[6]; [14],5180 nM
same,t½,[6]; [14],7.4 (25.5) h
same,Tmax,"[6]; Japanese, 600 mg OD, Day 1","1.0 (1.0, 2.0) h"
same,AUCτ,[6]; [15],"27,349.3 (48.8) nmol∙h/L"
same,CL/F,[6]; [15],49.1 (48.8) L/h
same,CLR,[6]; [15],0.8 (16.8) L/h
same,Cmax,[6]; [15],6150 nM
same,t½,[6]; [15],8.5 (35.1) h
same,Tmax,"[6]; Japanese, 600 mg OD, Day 10","1.0 (1.0, 2.0) h"
same,Tmax (median) across doses,"[6]; Japanese, 60–600 mg oral, fasted",1 to 2 h
same,accumulation in AUCτ,"[6]; Japanese, Day 10 versus Day 1, all doses",32–77%
same,time to steady-state plasma concentrations,"[6]; Japanese, once-daily dosing",3 to 4 days
same,Cmax,"[6]; read-out: Cmax, Japanese geometric mean, body weight normalized to 70 kg, 60 mg, Day 10",147 nM
same,Cmax,"[6]; read-out: Cmax, Japanese geometric mean, body weight normalized to 70 kg, 180 mg, Day 10",1370 nM
same,Cmax,"[6]; read-out: Cmax, Japanese geometric mean, body weight normalized to 70 kg, 360 mg, Day 10",3270 nM
same,Cmax,"[6]; read-out: Cmax, Japanese geometric mean, body weight normalized to 70 kg, 600 mg, Day 10",5820 nM
same,time to steady-state levels,"[7]; SMAD study, once-daily dosing",2 to 3 days
same,terminal half-life,[7]; SMAD study,10 h
same,"AUCτ, non-Japanese geometric mean","[7]; non-Japanese, 60 mg multiple dosing, Day 10",1386.3 nmol·h/L
same,"AUCτ, non-Japanese geometric mean","[7]; non-Japanese, 180 mg multiple dosing, Day 10",5128.4 nmol·h/L
same,"AUCτ, non-Japanese geometric mean","[7]; non-Japanese, 360 mg multiple dosing, Day 10","12,764.7 nmol∙h/L"
same,"AUCτ, non-Japanese geometric mean","[7]; non-Japanese, 600 mg multiple dosing, Day 10","23,175.0 nmol∙h/L"
same,Cmax,"[7]; read-out: Cmax, non-Japanese geometric mean, non-Japanese, 60 mg multiple dosing, Day 10",220 nM
